Source: PubChem
PKD1 kinase inh: inhibitors of human PKD1 kinase, biochemical, fluorescence polarization | 200,000 compounds, 0.056% hits | inhibition, % (no concentration beside the values) | Serine/threonine-protein kinase D1 (Homo sapiens), Q15139 | PKD1 kinase fluorescence polarization assay; in the data active = inhibition above about 50%
Target sequence (Q15139 whole entry, looked up): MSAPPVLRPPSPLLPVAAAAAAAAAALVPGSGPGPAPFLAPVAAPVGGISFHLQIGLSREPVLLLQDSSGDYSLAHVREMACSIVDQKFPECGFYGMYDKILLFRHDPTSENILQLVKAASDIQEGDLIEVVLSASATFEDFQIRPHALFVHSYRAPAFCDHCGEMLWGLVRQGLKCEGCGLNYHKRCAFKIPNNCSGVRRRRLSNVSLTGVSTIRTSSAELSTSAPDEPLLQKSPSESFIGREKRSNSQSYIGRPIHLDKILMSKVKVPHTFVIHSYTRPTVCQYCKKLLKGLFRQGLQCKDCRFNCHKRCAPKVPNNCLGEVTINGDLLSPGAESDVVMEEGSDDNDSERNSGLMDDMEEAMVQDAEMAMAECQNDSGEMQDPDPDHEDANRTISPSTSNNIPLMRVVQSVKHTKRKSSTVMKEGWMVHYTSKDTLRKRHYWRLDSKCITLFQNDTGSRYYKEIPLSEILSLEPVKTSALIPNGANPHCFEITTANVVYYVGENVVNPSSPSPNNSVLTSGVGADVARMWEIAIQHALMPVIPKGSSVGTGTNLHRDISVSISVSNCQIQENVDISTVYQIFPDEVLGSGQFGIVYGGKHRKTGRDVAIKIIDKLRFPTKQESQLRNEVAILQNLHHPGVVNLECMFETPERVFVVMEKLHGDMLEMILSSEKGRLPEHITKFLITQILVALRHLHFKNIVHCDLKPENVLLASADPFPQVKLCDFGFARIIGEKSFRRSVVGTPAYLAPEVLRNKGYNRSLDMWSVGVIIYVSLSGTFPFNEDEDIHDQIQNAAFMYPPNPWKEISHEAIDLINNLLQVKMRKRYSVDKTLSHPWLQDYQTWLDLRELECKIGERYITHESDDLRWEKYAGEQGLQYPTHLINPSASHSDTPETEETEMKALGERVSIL
p97 inhibitor: inhibitors of human p97 ATPase, primary screen, biochemical; Transitional endoplasmic reticulum ATPase (Homo sapiens), P55072; recombinant p97 ATPase, Kinase-Glo ATP luminescence, 3 h; inhibition, % at 8 µM; 220,000 compounds, 0.42% hits; AID 1481, 2009; in the data active = inhibition above about 15%;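 also: 0% = DMSO vehicle and 100% = wells lacking enzyme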
Arbovirus anti: antivirals against arbovirus infection, primary screen, cell-based, full library, 10K replicate subset. 200,000 compounds, 0.37% hits. arbovirus infection cell-based antiviral screen. inhibition, % at 10 µM; in the data active = inhibition above about 30%
Wee1 degr inh: Wee1 degradation inhibitors, primary screen, cell-based, HeLa, Wee1K328M-luciferase, luminescence | Wee1-like protein kinase (Homo sapiens), P30291 | HeLa Luc-Wee1K328M stability; 100% = proteasome inhibitor MG132 effect | reporter increase, % at 5 µM | 220,000 compounds, 1.2% hits | AID 1321, 2008;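 active = activation above the mean of all tested compounds plus 3 SD, set per screening run, cut at about 8.8% in these data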;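 also: cells exposed to compound for 20 h before luminescence read; 0% = DMSO alone and 100% = MG132 at 30 µM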
Redox H2O2 prof: compounds producing H2O2 with reducing agent – biochemical, NIH compound library profiling, artefact control for MLSCN library redox annotation, primary screen. 200,000 compounds, 0.03% hits. DTT-dependent redox cycling H2O2, phenol red/HRP absorbance; 100% = 100 µM peroxide control, 0% = buffer. AID 878, 2007. activation, % at 10 µM;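 active = activation of at least 50% relative to the plate's high and low controls in the primary single-dose screen; inactive = activation below 50%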;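 also: compound incubated with DTT at 0.8 mM final as the reducing agent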
RBBP9 inh: human RBBP9 inhibitors, primary screen, biochemical, fluorescence polarization, FP-Rh probe, HTS | recombinant RBBP9 | inhibition, % at 7.94 µM | 220,000 compounds, 0.2% hits;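 active = inhibition above the campaign mean of all tested compounds plus 3 SD, cut at about 14% in these data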;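 also: plate controls were DMSO wells with RBBP9 for no effect and wells lacking RBBP9 protein for full effect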
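Test system: recombinant human RBBP9; Timing: 30 min then 45 min, 25 °C; Detection: fluorescence polarization; Control set: RBBP9 with DMSO as uninhibited control, no-protein wells as full inhibition; Compound dosing: one concentration, 7.94 µM nominal, 0.794% DMSO; Probe or stimulus: FP-Rh activity-based probe, 375 nM before mixing.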
Wee1 degr conf: Wee1 degradation inhibitors, confirmation, cell-based, HeLa, Wee1K328M-luciferase, luminescence, triplicate. shares compounds with Wee1 degr inh. HeLa Luc-Wee1K328M degradation; vehicle 0%, proteasome-blocked wells 100%. activation, % at 5 µM. 1,100 compounds, 4% hits. AID 1410, 2008; in the data active = activation above about 8.9%
* = called active by the depositor. This is a sample that favours compounds with a hit; in the whole collection about 2.2% have one here.

For N#CNC(=Nc1ccc(Cl)cc1)Oc1ccccc1 the results were p97 inhibitor 3.2, Wee1 degr inh -0.4 and RBBP9 inh 4.4.
CC(=O)Nc1ccc(NC(=O)C2CC(=O)N(c3ccccc3Cl)C2)cc1 (stereo unspecified) was read as PKD1 kinase inh 4.9, p97 inhibitor -1.6, Arbovirus anti 1.7, Wee1 degr inh -0.5, Redox H2O2 prof -0.9 and RBBP9 inh 1.7.
Screening CCC(C)c1ccc(NC(=S)NCc2ccccc2OC)cc1 (stereo unspecified) returned PKD1 kinase inh 9.8, p97 inhibitor 1.6, Arbovirus anti -40.0, Wee1 degr inh 16.5*, Redox H2O2 prof -0.8, RBBP9 inh 2.6 and Wee1 degr conf 1.9.
Screening CCOC(=O)c1c(C)n(-c2ccc(C)cc2)c2ccc(OCC(O)CN3CCN(C)CC3)cc12 (stereo unspecified) returned PKD1 kinase inh -3.4, p97 inhibitor 1.9, Arbovirus anti -33.9, Wee1 degr inh -0.1, Redox H2O2 prof -0.1 and RBBP9 inh 1.8.
`CC(C)N1CCC(N2CCN(Cc3ccc(Oc4ncccn4)cc3)CC2CCO)CC1` (stereo unspecified) gave p97 inhibitor 11.3, Wee1 degr inh 12.8*, RBBP9 inh -4.2 and Wee1 degr conf -0.4.
Screening S=C(NC1CC2CCC1C2)N1CCN(c2cccc(Cl)c2)CC1 (stereo unspecified) returned PKD1 kinase inh -1.6, p97 inhibitor 0.5, Arbovirus anti 4.2, Wee1 degr inh 1.7, Redox H2O2 prof 0.4 and RBBP9 inh -1.6.
Screening C[n+]1cc[nH]c1SCC(=O)c1ccccc1 returned PKD1 kinase inh -2.1, p97 inhibitor 4.3, Arbovirus anti -1.6, Wee1 degr inh 6.8, Redox H2O2 prof 0.3 and RBBP9 inh -7.9.
Screening COc1ccc(-n2nc([N+](=O)[O-])c(=NCCc3ccc(Cl)cc3)n2O)cc1 returned PKD1 kinase inh -3.8, p97 inhibitor -0.4, Arbovirus anti -9.1, Wee1 degr inh 2.2, Redox H2O2 prof 3.2 and RBBP9 inh 3.1.
`CC1CC(C)CN(C(=O)c2ccc3c(c2)N(Cc2ccccc2)CCS3)C1` (stereo unspecified) gave PKD1 kinase inh 15.8, p97 inhibitor -8.0, Arbovirus anti -45.9, Wee1 degr inh 12.7*, Redox H2O2 prof -1.1, RBBP9 inh -1.3 and Wee1 degr conf 0.0.
Screening CC1CC(C)CN(C(=S)SCc2nc(N)nc(Nc3ccccc3)n2)C1 (stereo unspecified) returned p97 inhibitor 2.1, Wee1 degr inh 11.8*, RBBP9 inh -2.1 and Wee1 degr conf -4.5.
Nc1c2c(nc3sc4c(c13)CCCC4)-c1ccccc1CC2 was read as p97 inhibitor 3.5, Wee1 degr inh 18.0*, RBBP9 inh -5.6 and Wee1 degr conf 1.2.
COc1ccccc1N1CCN(/N=C/C=C\c2ccco2)CC1 was read as PKD1 kinase inh -5.7, p97 inhibitor -1.0, Arbovirus anti 0.5, Wee1 degr inh 24.1*, Redox H2O2 prof 0.1, RBBP9 inh -6.2 and Wee1 degr conf 2.2.
`O=C(CCS(=O)(=O)c1ccccc1)Nc1ccc(N2CCOCC2)cc1` gave PKD1 kinase inh 2.0, p97 inhibitor 5.1, Arbovirus anti 0.2, Wee1 degr inh 11.4*, Redox H2O2 prof -0.7, RBBP9 inh -4.3 and Wee1 degr conf -2.3.
`CSCCC(NS(=O)(=O)c1ccc2ccccc2c1)C(=O)OCC(=O)c1ccc(C(C)C)cc1` (stereo unspecified) gave PKD1 kinase inh -4.5, p97 inhibitor -8.6, Arbovirus anti 7.9, Wee1 degr inh 11.4*, Redox H2O2 prof -0.5, RBBP9 inh -12.5 and Wee1 degr conf -2.9.
Screening Cc1cc(C)cc(NC(=O)CSc2nc(CSc3ccc(Cl)cc3)cc(=O)[nH]2)c1 returned p97 inhibitor -1.3, Wee1 degr inh -1.4 and RBBP9 inh 0.9.
CCN(CC)CCN(C(=O)c1ccc(CN2CCCCC2)o1)C(C(=O)NC1CCCCC1)c1ccc(F)cc1 (stereo unspecified) was read as PKD1 kinase inh -0.1, p97 inhibitor 2.2, Arbovirus anti 16.6, Wee1 degr inh 11.4*, Redox H2O2 prof 0.0, RBBP9 inh -6.1 and Wee1 degr conf -2.1.
For Cc1ccc(/C([O-])=C(/C(=S)Nc2ccc(SC(F)F)cc2)[n+]2ccccc2)cc1[N+](=O)[O-] the results were PKD1 kinase inh -2.4, p97 inhibitor -8.9, Arbovirus anti 24.7, Wee1 degr inh 1.8, Redox H2O2 prof -2.1 and RBBP9 inh -19.1.
`O=C(NCCN1CCOCC1)c1ccccc1Oc1ccccc1` gave PKD1 kinase inh 4.1, p97 inhibitor 4.4, Arbovirus anti 3.2, Wee1 degr inh -1.5, Redox H2O2 prof 1.3 and RBBP9 inh -5.9.
COC(=O)C1C(=O)OC(C)(C)C1C(C)C(=O)c1ccc(C)cc1C (stereo unspecified) was read as PKD1 kinase inh -3.4, p97 inhibitor 0.9, Arbovirus anti 12.5, Wee1 degr inh -1.2, Redox H2O2 prof 1.0 and RBBP9 inh 5.5.
`O=C(CNCC1(N2CCOCC2)CCCCC1)Nc1ccc(Cl)cc1` gave PKD1 kinase inh -1.2, p97 inhibitor 0.4, Arbovirus anti -1.4, Wee1 degr inh 19.3*, Redox H2O2 prof -2.0, RBBP9 inh 5.7 and Wee1 degr conf 0.1.
Screening Cc1ccc2nc(-c3ccc(NC(=O)COC(=O)c4ccco4)cc3)sc2c1 returned PKD1 kinase inh -9.0, p97 inhibitor 0.5, Arbovirus anti -11.5, Wee1 degr inh 0.4, Redox H2O2 prof 0.8 and RBBP9 inh -6.2.
`CCOC(=O)C1=C(c2ccccc2)NC(=S)NC1c1cccc([N+](=O)[O-])c1` (stereo unspecified) gave PKD1 kinase inh -6.8, p97 inhibitor 5.1, Arbovirus anti 9.2, Wee1 degr inh 11.6*, Redox H2O2 prof 0.0, RBBP9 inh -2.9 and Wee1 degr conf -1.4.
`CCn1nc(C)c(NC(=O)c2ccc(Cl)cc2)c1C` gave PKD1 kinase inh 0.0, p97 inhibitor -1.6, Arbovirus anti 8.4, Wee1 degr inh 0.7, Redox H2O2 prof -1.5 and RBBP9 inh 0.5.
Screening CN(CC(=O)N1CCc2ccccc21)S(=O)(=O)c1cccs1 returned PKD1 kinase inh -3.8, p97 inhibitor 6.5, Arbovirus anti 3.4, Wee1 degr inh 13.8*, Redox H2O2 prof 1.0, RBBP9 inh -2.4 and Wee1 degr conf 4.1.
